According to ChEMBL document CHEMBL1146009, “Synthesis and cytotoxic activity of polyamine analogues of camptothecin” (J Med Chem, 2006):

Experiments:
[1] = test system: Mus musculus; assay: Toxicity in nude athymic mouse at 1 mg/kg, iv; assay type: organism-based; parameters: dose 1 mg/kg, route intravenous; settings: in vivo
[2] = test system: Mus musculus; assay: Toxicity in nude athymic mouse at 4 mg/kg, iv; assay type: organism-based; parameters: dose 4 mg/kg, route intravenous; settings: in vivo
[3] = test system: NCI-H460; assay: Inhibition of human H460 cell growth; assay type: functional, cell-based
How it was run: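 H460 cells grown in RPMI-1640 with 10% FCS, seeded in duplicate in log phase. Drug from DMSO stock added 24 h after seeding for 1 h exposure. Cells counted 72 h later by Coulter counter. IC50 is the concentration giving 50% growth decrease versus untreated control; mean ± SD of at least three experiments.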

[4] = test system: Mus musculus; assay: Toxicity in nude athymic mouse at 15 mg/kg, po; assay type: organism-based; parameters: dose 15 mg/kg, route oral; settings: in vivo
How it was run: (§1)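 Nude athymic mice bearing MKN-28 human gastric carcinoma xenografts, from tumor fragments inoculated on both flanks at day 0. Oral treatment started when tumors were just palpable (day 3-4). Body weight loss (%) and toxicity were recorded per dose group, with toxicity given as a count over 4 mice.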

[5] = test system: MKN-28; assay: Antitumor activity against human MKN28 cell line xenografted in nude athymic mouse at 15 mg/kg, po measured as body weight loss; assay type: functional; how it was run: as §1
[6] = test system: MKN-28; assay: Antitumor activity against human MKN28 cell line xenografted in nude athymic mouse at 5 mg/kg, po measured as tumor volume inhibition relative to control; assay type: functional
How it was run: (§2)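 MKN-28 human gastric carcinoma tumor fragments inoculated on both flanks of nude athymic mice at day 0. Oral dosing began when tumors were just palpable (day 3-4). Read-out was tumor volume inhibition (%) of treated over control animals, 20 days after the last treatment. Groups of 4 mice.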

[7] = test system: MKN-28; assay: Antitumor activity against human MKN28 cell line xenografted in nude athymic mouse at 9 mg/kg, po measured as log10 of cell kill to reach 1000 mm3 tumor volume; assay type: functional
[8] = test system: MKN-28; assay: Antitumor activity against human MKN28 cell line xenografted in nude athymic mouse at 5 mg/kg, po measured as body weight loss; assay type: functional; how it was run: as §1
[9] = test system: MKN-28; assay: Antitumor activity against human MKN28 cell line xenografted in nude athymic mouse at 9 mg/kg, po measured as tumor volume inhibition relative to control; assay type: functional; how it was run: as §2
[10] = test system: Mus musculus; assay: Toxicity in nude athymic mouse at 5 mg/kg, po; assay type: organism-based; parameters: dose 5 mg/kg, route oral; settings: in vivo; how it was run: as §1
[11] = test system: MKN-28; assay: Antitumor activity against human MKN28 cell line xenografted in nude athymic mouse at 9 mg/kg, po measured as body weight loss; assay type: functional; how it was run: as §1
[12] = test system: MKN-28; assay: Antitumor activity against human MKN28 cell line xenografted in nude athymic mouse at 5 mg/kg, po measured as log10 of cell kill to reach 1000 mm3 tumor volume; assay type: functional
[13] = test system: MKN-28; assay: Antitumor activity against human MKN28 cell line xenografted in nude athymic mouse at 15 mg/kg, po measured as log10 of cell kill to reach 1000 mm3 tumor volume; assay type: functional
[14] = test system: MKN-28; assay: Antitumor activity against human MKN28 cell line xenografted in nude athymic mouse at 15 mg/kg, po measured as tumor volume inhibition relative to control; assay type: functional; how it was run: as §2
[15] = test system: Mus musculus; assay: Toxicity in nude athymic mouse at 9 mg/kg, po; assay type: organism-based; parameters: dose 9 mg/kg, route oral; settings: in vivo; how it was run: as §1
[16] = molecular target: T1, DNA topoisomerase 1 (Homo sapiens) (UniProt P11387); assay: Activity against human Top1-mediated DNA cleavage after 10 mins; assay type: functional
T1 sequence (whole entry): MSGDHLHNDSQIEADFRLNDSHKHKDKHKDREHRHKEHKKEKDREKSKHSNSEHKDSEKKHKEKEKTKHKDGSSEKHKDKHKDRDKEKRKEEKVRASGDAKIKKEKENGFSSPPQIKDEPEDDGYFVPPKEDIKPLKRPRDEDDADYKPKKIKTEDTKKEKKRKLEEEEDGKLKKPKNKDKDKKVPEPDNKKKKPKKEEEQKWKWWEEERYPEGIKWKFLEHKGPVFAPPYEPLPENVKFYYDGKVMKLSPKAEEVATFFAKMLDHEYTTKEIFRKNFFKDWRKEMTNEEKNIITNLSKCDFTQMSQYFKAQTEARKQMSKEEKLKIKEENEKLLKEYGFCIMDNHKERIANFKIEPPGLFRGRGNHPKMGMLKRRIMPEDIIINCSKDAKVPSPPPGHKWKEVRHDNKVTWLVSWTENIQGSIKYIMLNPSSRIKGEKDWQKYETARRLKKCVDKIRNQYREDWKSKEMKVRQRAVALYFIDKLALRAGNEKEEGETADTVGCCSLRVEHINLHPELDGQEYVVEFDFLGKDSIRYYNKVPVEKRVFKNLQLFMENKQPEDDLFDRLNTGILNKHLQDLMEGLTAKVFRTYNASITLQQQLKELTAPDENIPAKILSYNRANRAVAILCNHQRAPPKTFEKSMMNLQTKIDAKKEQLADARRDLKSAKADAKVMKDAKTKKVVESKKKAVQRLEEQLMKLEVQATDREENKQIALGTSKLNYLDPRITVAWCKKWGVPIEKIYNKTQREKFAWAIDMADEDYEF
How it was run: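 Purified full-length human recombinant top1 from GST-tagged yeast expression (640 ng per reaction), 3′-end-labelled 751-bp SV40 DNA fragment, pH 7.6 Tris buffer with 150 mM KCl, 5 mM MgCl2. 30 min at 37 °C, then 0.6 M NaCl added to reverse cleavage. Cleavage bands on denaturing gel quantified by phosphorimaging as cleaved/uncleaved radioactivity ratio, relative to 30 min level (100%).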

[17] = test system: MKN-28; assay: Antitumor activity against human MKN28 cell line xenografted in nude athymic mouse at 4 mg/kg, po measured as tumor volume inhibition relative to control; assay type: functional
How it was run: (§3)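 Tumour fragments implanted on both flanks of nude athymic mice at day 0. Dosing iv or po started when tumours were just palpable (day 3-4). Tumour volume inhibition (%) is treated over control, 20 days after last treatment.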

[18] = test system: MKN-28; assay: Antitumor activity against human MKN28 cell line xenografted in nude athymic mouse at 2 mg/kg, po measured as body weight loss; assay type: functional
[19] = test system: Mus musculus; assay: Toxicity in nude athymic mouse at 2 mg/kg, po; assay type: organism-based; parameters: dose 2 mg/kg, route oral; settings: in vivo
[20] = test system: MKN-28; assay: Antitumor activity against human MKN28 cell line xenografted in nude athymic mouse at 4 mg/kg, po measured as log10 of cell kill to reach 1000 mm3 tumor volume; assay type: functional
[21] = test system: MKN-28; assay: Antitumor activity against human MKN28 cell line xenografted in nude athymic mouse at 2 mg/kg, po measured as tumor volume inhibition relative to control; assay type: functional; how it was run: as §3
[22] = test system: MKN-28; assay: Antitumor activity against human MKN28 cell line xenografted in nude athymic mouse at 1 mg/kg, po measured as tumor volume inhibition relative to control; assay type: functional; how it was run: as §3
[23] = test system: MKN-28; assay: Antitumor activity against human MKN28 cell line xenografted in nude athymic mouse at 1 mg/kg, po measured as log10 of cell kill to reach 1000 mm3 tumor volume; assay type: functional
[24] = test system: MKN-28; assay: Antitumor activity against human MKN28 cell line xenografted in nude athymic mouse at 4 mg/kg, po measured as body weight loss; assay type: functional
[25] = test system: MKN-28; assay: Antitumor activity against human MKN28 cell line xenografted in nude athymic mouse at 2 mg/kg, po measured as log10 of cell kill to reach 1000 mm3 tumor volume; assay type: functional
[26] = test system: MKN-28; assay: Antitumor activity against human MKN28 cell line xenografted in nude athymic mouse at 1 mg/kg, po measured as body weight loss; assay type: functional
[27] = test system: Mus musculus; assay: Toxicity in nude athymic mouse at 4 mg/kg, po; assay type: organism-based; parameters: dose 4 mg/kg, route oral; settings: in vivo
[28] = test system: Mus musculus; assay: Toxicity in nude athymic mouse at 1 mg/kg, po; assay type: organism-based; parameters: dose 1 mg/kg, route oral; settings: in vivo

Structure (SMILES): CC[C@@]1(O)C(=O)OCc2c1cc1n(c2=O)Cc2c-1nc1ccccc1c2/C=N/CCCN(CCCCNC(=O)OC(C)(C)C)C(=O)OC(C)(C)C
- Activity [1]: Non-toxic
- Activity [2]: Non-toxic
- IC50 [3]: 15 nM

Structure (SMILES): CC[C@@]1(O)C(=O)OCc2c1cc1n(c2=O)Cc2c-1nc1ccccc1c2/C=N\OCCN(CCCCNC(=O)OC(C)(C)C)C(=O)OC(C)(C)C
- IC50 [3]: 1150 nM

Structure (SMILES): CCc1c2c(nc3ccc(O)cc13)-c1cc3c(c(=O)n1C2)COC(=O)[C@]3(O)CC [7-ETHYL-10-HYDROXYCAMPTOTHECIN]
- IC50 [3]: 80 nM

Structure (SMILES): CC[C@@]1(O)C(=O)OCc2c1cc1n(c2=O)Cc2c-1nc1ccccc1c2CN(CCCN(CCCCN(CCCNC(=O)OC(C)(C)C)C(=O)OC(C)(C)C)C(=O)OC(C)(C)C)C(=O)OC(C)(C)C
- IC50 [3]: 3270 nM

Structure (SMILES): CC[C@@]1(O)C(=O)OCc2c1cc1n(c2=O)Cc2c-1nc1ccccc1c2/C=N\OCCCNC(=O)OC(C)(C)C
- IC50 [3]: 300 nM

Structure (SMILES): CC[C@@]1(O)C(=O)OCc2c1cc1n(c2=O)Cc2c-1nc1ccccc1c2/C=N\OCCN(CCCCN(CCCNC(=O)OC(C)(C)C)C(=O)OC(C)(C)C)C(=O)OC(C)(C)C
- IC50 [3]: 1060 nM

Structure (SMILES): CC[C@@]1(O)C(=O)OCc2c1cc1n(c2=O)Cc2cc3c(CN(C)C)c(O)ccc3nc2-1 [TOPOTECAN]
- Activity [4]: Non-toxic
- Activity [5]: 8%
- inhibition in vivo at 5 mg/kg [6]: 80%
- Activity [7]: 1.7
- Activity [8]: 0%
- inhibition in vivo at 9 mg/kg [9]: 91%
- Activity [10]: Non-toxic
- Activity [11]: 0%
- Activity [12]: 1.3
- Activity [13]: 2.1
- inhibition in vivo at 15 mg/kg [14]: 98%
- Activity [15]: Non-toxic

Structure (SMILES): CC[C@@]1(O)C(=O)OCc2c1cc1n(c2=O)Cc2c-1nc1ccccc1c2/C=N\OCCNC(=O)OC(C)(C)C
- IC50 [3]: 84 nM

Structure (SMILES): CC[C@@]1(O)C(=O)OCc2c1cc1n(c2=O)Cc2c-1nc1ccccc1c2/C=N\OCCNCCCCNCCCN
- Activity [16]: 60%
- IC50 [3]: 1070 nM

Structure (SMILES): CC[C@@]1(O)C(=O)OCc2c1cc1n(c2=O)Cc2c-1nc1ccccc1c2/C=N\OCCNCCCCN
- Activity [16]: 60%
- IC50 [3]: 1160 nM

Structure (SMILES): CC[C@@]1(O)C(=O)OCc2c1cc1n(c2=O)Cc2c-1nc1ccccc1c2/C=N/CCCN(CCCCN(CCCNC(=O)OC(C)(C)C)C(=O)OC(C)(C)C)C(=O)OC(C)(C)C
- inhibition in vivo at 4 mg/kg [17]: 72%
- Activity [18]: 1%
- Activity [19]: Non-toxic
- Activity [20]: 1
- inhibition in vivo at 2 mg/kg [21]: 62%
- inhibition in vivo at 1 mg/kg [22]: 28%
- Activity [23]: 0.1
- Activity [24]: 7%
- Activity [25]: 0.5
- Activity [26]: 5%
- Activity [27]: Non-toxic
- IC50 [3]: 29 nM
- Activity [28]: Non-toxic

Structure (SMILES): CC[C@@]1(O)C(=O)OCc2c1cc1n(c2=O)Cc2c-1nc1ccccc1c2CNCCCNCCCCNCCCN
- Activity [16]: 60%
- IC50 [3]: 1430 nM

Structure (SMILES): CC[C@@]1(O)C(=O)OCc2c1cc1n(c2=O)Cc2c-1nc1ccccc1c2/C=N\OCCCN
- IC50 [3]: 1770 nM

Structure (SMILES): CC[C@@]1(O)C(=O)OCc2c1cc1n(c2=O)Cc2c-1nc1ccccc1c2CNCCCN(CCCCN(CCCNC(=O)OC(C)(C)C)C(=O)OC(C)(C)C)C(=O)OC(C)(C)C
- IC50 [3]: 1400 nM
